In brackets after ≈: the same amount, converted by molar mass. Activity calls are given as the source filed them. The calls are words filed in the database; no cut-off is given here.
Legend:
DNA topoisomerase 1 = target: T1, DNA topoisomerase 1 (Mus musculus, UniProt Q04750); assay: Inhibition of topoisomerase 1 extracted from mouse EAC cells assessed as inhibition of Escherichia coli pBR322 relaxation; format: cell-free, Ehrlich
T1 sequence (Q04750 whole entry): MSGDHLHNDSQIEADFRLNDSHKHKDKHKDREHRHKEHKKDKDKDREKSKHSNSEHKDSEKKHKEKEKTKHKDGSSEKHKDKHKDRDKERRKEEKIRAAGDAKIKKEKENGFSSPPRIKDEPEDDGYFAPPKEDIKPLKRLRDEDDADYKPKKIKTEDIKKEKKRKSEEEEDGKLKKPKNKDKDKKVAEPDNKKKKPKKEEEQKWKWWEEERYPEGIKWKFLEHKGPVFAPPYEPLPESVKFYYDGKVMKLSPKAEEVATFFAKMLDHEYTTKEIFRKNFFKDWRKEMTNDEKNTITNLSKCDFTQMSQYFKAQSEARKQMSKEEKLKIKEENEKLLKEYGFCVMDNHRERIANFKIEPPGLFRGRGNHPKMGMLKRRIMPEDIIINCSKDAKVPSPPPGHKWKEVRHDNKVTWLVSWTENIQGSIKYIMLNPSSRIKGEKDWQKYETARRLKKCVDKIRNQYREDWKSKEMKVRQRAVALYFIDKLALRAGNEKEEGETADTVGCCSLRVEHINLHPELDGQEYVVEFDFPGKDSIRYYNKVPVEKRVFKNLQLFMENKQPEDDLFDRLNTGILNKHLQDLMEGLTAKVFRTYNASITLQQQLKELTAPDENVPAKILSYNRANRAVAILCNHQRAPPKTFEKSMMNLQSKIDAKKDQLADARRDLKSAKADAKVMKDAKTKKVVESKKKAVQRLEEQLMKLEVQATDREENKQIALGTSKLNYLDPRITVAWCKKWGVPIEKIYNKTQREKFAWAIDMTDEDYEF

Micrococcus luteus = assay: Antibacterial activity against Micrococcus luteus after 18 hrs by microdilution assay; format: functional
Outline: (§1)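 Broth microdilution in Mueller-Hinton broth, with cells at a set final CFU/mL density. Compounds dissolved in DMSO. Incubation at 37 °C for 18 h under aerobic conditions. Blank controls received a limited amount of DMSO under the same conditions. Read-out is MIC.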

Staphylococcus aureus = assay: Antibacterial activity against Staphylococcus aureus after 18 hrs by microdilution assay; format: functional; outline: as §1
MKN-28 = assay: Cytotoxicity against human MKN28 cells after 48 hr by MTT assay; format: functional, cell-based
HL-60 = assay: Cytotoxicity against human HL60 cells after 48 hr by MTT assay; format: functional, cell-based
SGC-7901 = assay: Cytotoxicity against human SGC7901 cells after 48 hr by MTT assay; format: functional, cell-based

| SMILES | Activity (MKN-28) | Activity (HL-60) | Activity (SGC-7901) | further results |
| --- | --- | --- | --- | --- |
| Cc1ccc2c(c1CCCC(C)(C)O)C(=O)C(=O)C(C(C)C)=C2 | – | – | – | IC50 (DNA topoisomerase 1): 800 nM |
| CC(C)C1=CC(=O)C([C@@]2(C)CCCC(C)(C)[C@@H]2CC=O)=CC1=O | – | – | – | MIC (Micrococcus luteus): 15 µM (≈ 4.75 µg/mL); MIC (Staphylococcus aureus): 20 µM (≈ 6.33 µg/mL) |
| C=C(C)C1CCc2c(C)ccc3c2[C@]1(O)C(=O)C(C(C)C)=C3 (some centres not stated) | inactive | inactive | inactive | – |
| Cc1ccc2c(c1CCC(=O)C(C)(C)O)C(=O)C(=O)C(C(C)C)=C2 | – | – | – | IC50 (MKN-28; MKN-28, 48 h): 300 nM; IC50 (HL-60; HL-60, 48 h): 4.6 µM; IC50 (SGC-7901; SGC-7901, 48 h): 200 nM |
| Cc1ccc2cc(C(C)C)c(O)c3c2c1C(=O)OC3=O | inactive | inactive | inactive | – |
